For assay [1], the target named is T1, Prostaglandin G/H synthase 1 (Ovis aries) (UniProt P05979).
T1 sequence (whole entry): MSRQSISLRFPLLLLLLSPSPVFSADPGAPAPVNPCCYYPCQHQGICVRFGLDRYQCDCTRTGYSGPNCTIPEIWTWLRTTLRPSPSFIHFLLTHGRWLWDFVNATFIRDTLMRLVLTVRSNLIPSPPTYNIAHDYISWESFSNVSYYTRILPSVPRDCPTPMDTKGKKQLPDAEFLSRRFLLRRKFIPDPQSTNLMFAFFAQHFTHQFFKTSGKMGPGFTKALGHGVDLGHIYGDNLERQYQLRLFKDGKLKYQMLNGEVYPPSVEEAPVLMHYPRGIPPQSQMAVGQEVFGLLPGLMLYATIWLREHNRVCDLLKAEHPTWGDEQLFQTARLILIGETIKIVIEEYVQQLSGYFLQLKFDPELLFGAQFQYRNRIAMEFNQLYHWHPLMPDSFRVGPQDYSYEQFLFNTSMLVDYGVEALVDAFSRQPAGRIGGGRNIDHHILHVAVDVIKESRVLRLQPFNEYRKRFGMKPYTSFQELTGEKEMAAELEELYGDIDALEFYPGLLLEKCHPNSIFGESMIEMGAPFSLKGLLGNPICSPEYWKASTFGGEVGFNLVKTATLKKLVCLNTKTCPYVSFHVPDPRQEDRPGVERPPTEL
Nature of the assay: Inhibition of ovine COX1 assessed as inhibition of PGF2a production by enzyme immunoassay. More on the design: concentration or dose not given beside the values. Put shortly: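 Ovine COX-1 from a commercial screening kit, tested with 0.1 µM arachidonic acid, which is below the saturating level. COX-derived PGH2 is reduced by SnCl2 to PGF2a, quantified by enzyme immunoassay with a broad prostaglandin antibody. At least triplicate.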

Assay [2] is described as follows: Inhibition of soybean lipoxygenase assessed as inhibition of sodium linolate conversion to 13-hydroperoxylinoleic acid after 4 mins by spectrophotometry. More on the design: species or system Glycine max.
The subject of assay [3] is Mus musculus. As to the kind of experiment: Antiinflammatory activity in AKR mouse assessed as inhibition of carrageenan-induced paw edema at 0.01 mmol/kg, ip measured after 3.5 hrs of carrageenan-challenge. The class given is functional. A digest of the protocol:
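AKR mice of both sexes (pregnant females excluded), 6-10 per group, fasted during the experiment. Edema induced by intradermal 0.05 mL of 2% carrageenin into the right hind paw. Compound given at 0.01 mmol/kg ip, suspended in water with Tween-80, at the same time as carrageenin.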
For orientation: In the carrageenan paw model, swelling and tenderness develop within hours.

Assay [4] deals with Aspergillus fumigatus. Nature of the assay: Fungicidal activity against Aspergillus fumigatus after 72 hrs by serial subcultivation method. It is filed as functional.
Assay [5] concerns Penicillium ochrochloron. Nature of the assay: Antifungal activity against Penicillium ochrochloron ATCC 9112 after 72 hrs by serial dilution technique. It is filed as functional. The following applies: ATCC 9112, 72 h. A digest of the protocol: (§1)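 Serial dilution in malt broth; compounds from 1 mg/ml stocks in 5% DMSO; 72 h at 28 °C. MIC is the lowest concentration with no visible growth under a binocular microscope. Run in duplicate, repeated three times.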

In assay [6] the test system is Trichoderma viride. Nature of the assay: Antifungal activity against Trichoderma viride IAM 5061 after 72 hrs by serial dilution technique. It is filed as functional. The note with it: IAM 5061, 72 h. Put shortly: as §1
The subject of assay [7] is Talaromyces funiculosus. As to the kind of experiment: Antifungal activity against Penicillium funiculosum ATCC 36839 after 72 hrs by serial dilution technique. It is filed as functional. The following applies: ATCC 36839, 72 h. Put shortly:
as §1

Assay [8] deals with Aspergillus niger. As to the kind of experiment: Fungicidal activity against Aspergillus niger ATCC 6275 after 72 hrs by serial subcultivation method. The class given is functional. The note with it: ATCC 6275, 72 h.
For assay [9], the system named is Talaromyces funiculosus. As to the kind of experiment: Fungicidal activity against Penicillium funiculosum ATCC 36839 after 72 hrs by serial subcultivation method. The class given is functional. The following applies: ATCC 36839, 72 h.
In assay [10] the test system is Aspergillus niger. As to the kind of experiment: Antifungal activity against Aspergillus niger ATCC 6275 after 72 hrs by serial dilution technique. The following applies: ATCC 6275, 72 h. The class given is functional. Put shortly: as §1
Assay [11] deals with Aspergillus fumigatus. Nature of the assay: Antifungal activity against Aspergillus fumigatus after 72 hrs by serial dilution technique. It is filed as functional. A digest of the protocol: as §1
For assay [12], the system named is Penicillium ochrochloron. Nature of the assay: Fungicidal activity against Penicillium ochrochloron ATCC 9112 after 72 hrs by serial subcultivation method. The class given is functional. The following applies: ATCC 9112, 72 h.
Assay [13] concerns Trichoderma viride. As to the kind of experiment: Fungicidal activity against Trichoderma viride IAM 5061 after 72 hrs by serial subcultivation method. The following applies: IAM 5061, 72 h. It is filed as functional.
The subject of assay [14] is Aspergillus flavus. Nature of the assay: Antifungal activity against Aspergillus flavus ATCC 9643 after 72 hrs by serial dilution technique. The class given is functional. The following applies: ATCC 9643, 72 h. Put shortly:
as §1

In assay [15] the test system is Aspergillus flavus. Nature of the assay: Fungicidal activity against Aspergillus flavus ATCC 9643 after 72 hrs by serial subcultivation method. The class given is functional. The following applies: ATCC 9643, 72 h.
Assay [16] has as its system Micrococcus flavus. Nature of the assay: Antibacterial activity against Micrococcus flavus ATCC 10240 after 24 hr by microdilution test. It is filed as functional. The following applies: ATCC 10240, 24 h. A digest of the protocol: (§2)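 Broth microdilution in LB medium, about 1.0×10^4 cfu per well; compounds from 1 mg/ml stocks in 5% DMSO. Incubated 24 h. MIC is the lowest concentration with no visible growth under a binocular microscope. Run in duplicate, repeated three times.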
On the technique in general: Broth dilution looks for growth in wells or tubes with falling amounts of substance.

Assay [17] deals with Staphylococcus aureus. As to the kind of experiment: Bactericidal activity against Staphylococcus aureus ATCC 6538 after 72 hrs by serial subcultivation method. The class given is functional. The note with it: ATCC 6538, 72 h.
Assay [18] relates to Staphylococcus aureus. As to the kind of experiment: Antibacterial activity against Staphylococcus aureus ATCC 6538 after 24 hr by microdilution test. It is filed as functional. The note with it: ATCC 6538, 24 h. Put shortly:
as §2

The subject of assay [19] is Listeria monocytogenes. As to the kind of experiment: Antibacterial activity against Listeria monocytogenes NCTC 7973 after 24 hr by microdilution test. It is filed as functional. The following applies: NCTC 7973, 24 h. Put shortly: as §2
For assay [20], the system named is Micrococcus flavus. As to the kind of experiment: Bactericidal activity against Micrococcus flavus ATCC 10240 after 72 hrs by serial subcultivation method. It is filed as functional. The note with it: ATCC 10240, 72 h.
For assay [21], the system named is Escherichia coli. As to the kind of experiment: Bactericidal activity against Escherichia coli ATCC 35210 after 72 hrs by serial subcultivation method. The note with it: ATCC 35210, 72 h. The class given is functional.
Assay [22] relates to Pseudomonas aeruginosa. As to the kind of experiment: Antibacterial activity against Pseudomonas aeruginosa ATCC 27853 after 24 hr by microdilution test. The following applies: ATCC 27853, 24 h. It is filed as functional. Put shortly: as §2
Assay [23] has as its system Bacillus cereus. Nature of the assay: Antibacterial activity against Bacillus cereus clinical isolate after 24 hr by microdilution test. The class given is functional. Put shortly:
as §2

The test system of assay [24] is Bacillus cereus. As to the kind of experiment: Bactericidal activity against Bacillus cereus clinical isolate after 72 hrs by serial subcultivation method. It is filed as functional.
Assay [25] relates to Escherichia coli. Nature of the assay: Antibacterial activity against Escherichia coli ATCC 35210 after 24 hr by microdilution test. It is filed as functional. The following applies: ATCC 35210, 24 h. Put shortly: as §2
The subject of assay [26] is Pseudomonas aeruginosa. As to the kind of experiment: Bactericidal activity against Pseudomonas aeruginosa ATCC 27853 after 72 hrs by serial subcultivation method. It is filed as functional. The note with it: ATCC 27853, 72 h.
The subject of assay [27] is Listeria monocytogenes. As to the kind of experiment: Bactericidal activity against Listeria monocytogenes NCTC 7973 after 72 hrs by serial subcultivation method. It is filed as functional. The note with it: NCTC 7973, 72 h.

≈ marks a conversion by molar mass, not a printed value. Calls of active or inactive are those of the source. The rule behind the calls is not given here.

From ChEMBL document CHEMBL2311431, “Synthesis and biological evaluation of some 5-arylidene-2-(1,3-thiazol-2-ylimino)-1,3-thiazolidin-4-ones as dual anti-inflammatory/antimicrobial agents” (Bioorg Med Chem, 2013) come the findings set out here.

In general, inhibition refers to the percentage by which the read-out fell short of the control. As a reminder, the IC50 is the midpoint of a concentration-inhibition curve. `CC(Cc1ccc(O)c(O)c1)C(C)Cc1ccc(O)c(O)c1` (configuration not stated) [NORDIHYDROGUAIARETIC ACID]: the inhibition entry in [1] and in assay [3] was “inactive” each time. The IC50 in [2] (read-out: IC50) stood at 32 µM.

The term MFC denotes the lowest tested concentration that kills the fungus rather than only halting it. As a reminder, the MIC is the least concentration at which growth counts as inhibited. For the molecule `c1ccc(-c2ccc(C(c3ccccc3)n3ccnc3)cc2)cc1` (configuration not stated) [BIFONAZOLE], the MFC came to 640 µM (≈ 199 µg/mL) in [4]; 640 µM (≈ 199 µg/mL) in assay [8]; 800 µM (≈ 248 µg/mL) in assay [9]; 640 µM (≈ 199 µg/mL) in assay [12]; 800 µM (≈ 248 µg/mL) in assay [13]; 640 µM (≈ 199 µg/mL) in [15]. Moreover, the MIC was found to be 480 µM (≈ 149 µg/mL) in assay [5]; 640 µM (≈ 199 µg/mL) in assay [6]; 640 µM (≈ 199 µg/mL) in assay [7]; 480 µM (≈ 149 µg/mL) in assay [10]; 480 µM (≈ 149 µg/mL) in assay [11]; 480 µM (≈ 149 µg/mL) in assay [14].

For the molecule `COc1ccc2cc([C@H](C)C(=O)O)ccc2c1` [NAPROXEN], the inhibition in assay [1] (concentration not given here) is 46%. Also, the IC50 result in assay [2] is reported as “Not Active”. In addition, the inhibition result in assay [3] is “inactive”.

The term MBC denotes the lowest tested concentration that kills the bacteria rather than only halting them. `CC1(C)S[C@@H]2[C@H](NC(=O)[C@H](N)c3ccccc3)C(=O)N2[C@H]1C(=O)O` [AMPICILLIN]: the MIC in [16] stood at 248 µM (≈ 86.7 µg/mL); in assay [18] it was 248 µM (≈ 86.7 µg/mL); in assay [19], 372 µM (≈ 130 µg/mL); in assay [22], 744 µM (≈ 260 µg/mL); in [23], 248 µM (≈ 86.7 µg/mL); in assay [25] it was 372 µM (≈ 130 µg/mL). In addition, the MBC came out at 372 µM (≈ 130 µg/mL) in [17]; 372 µM (≈ 130 µg/mL) in assay [20]; 492 µM (≈ 172 µg/mL) in assay [21]; 372 µM (≈ 130 µg/mL) in assay [24]; 1240 µM (≈ 433 µg/mL) in [26]; 744 µM (≈ 260 µg/mL) in assay [27].

On to `COc1ccc2c(c1)c(CC(=O)O)c(C)n2C(=O)c1ccc(Cl)cc1` [INDOMETHACIN], for which the inhibition result in assay [1] was “inactive”. For the same molecule, the IC50 result in assay [2] is on record as “Not Active”.
